In brackets after ≈: the same amount, converted by molar mass. Activity calls are given as the source filed them. No cut-off for these calls is given here.
Columns and labels:
[1] = Selectivity ratio of HC50 for hemolytic activity against mouse RBC to MIC for methicillin-resistant Staphylococcus aureus; format: toxicity; conditions: mouse red blood cells (erythrocytes)
Outline: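 Mouse RBCs were washed three times in PBS and diluted in 20 volumes of PBS. They were mixed with compound 2-fold serially diluted from 1 mg/mL in PBS, incubated 1 h at 37 °C, then centrifuged; supernatant read at A540. % hemolysis was calculated against PBS (0%) and 2% Triton (100%). Done ≥3 times in duplicate. HC50 was divided by the MRSA MIC.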

Klebsiella pneumoniae [2] = assay: Antibacterial activity against Klebsiella pneumoniae ATCC 13383; format: functional
Outline: (§1)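 Broth microdilution in TSB. Stocks at 5 mg/mL in DMSO diluted with TSB to 100 μg/mL, then serially diluted; highest test concentration 25 μg/mL. Bacteria grown 16 h, subcultured 6 h to log phase, adjusted to 10^6 CFU/mL by OD600. MIC = lowest concentration giving complete growth inhibition. At least three repeats, each in duplicate.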

Cell membrane [3] = assay: Induction of cell membrane disruption in methicillin-resistant Staphylococcus aureus ATCC 33591 assessed as propidium iodide-positive cells at 2 times MIC after 2 hrs by fluorescence microscopic analysis; format: subcellular
Outline: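 A 10^6 CFU/mL suspension was diluted 100-fold and treated at 2× MIC for 2 h. Cells were pelleted (4000g, 15 min, 4 °C), washed three times in PBS, then stained 15 min with PI (5 μg/mL) and DAPI (10 μg/mL). Imaged by oil-immersion fluorescence microscopy alongside an untreated control. Three repeats in duplicate.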

[4] = system: Staphylococcus epidermidis; assay: Antibacterial activity against methicillin-resistant Staphylococcus epidermidis RP62A in presence of monovalent Na+ and K+; format: functional
Outline: (§2)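 MIC set up as in the standard broth microdilution (log-phase inoculum at 10^6 CFU/mL, complete growth inhibition end point). The medium was TSB dissolved in 1× PBS (7.5 g per 250 mL) and autoclaved, supplying Na+ and K+.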

Staphylococcus aureus [5] = assay: Bactericidal activity against methicillin-resistant Staphylococcus aureus ATCC 33591 at 24 to 48 microg/ml measured upto 60 mins by time kill assay; format: functional, organism-based; conditions: dose microg/ml 24-48, time min <=60
Outline: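 Mid-log MRSA (overnight culture in TSB at 37 °C with shaking, then 6 h subculture) at 10^6 CFU/mL was exposed to 6, 12, 24 or 48 μg/mL at 37 °C for 10, 30, 60 and 120 min. Samples were diluted 10^2-fold, plated on TSB agar, incubated 20 h at 37 °C, and colonies counted. Untreated control; three repeats.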

Staphylococcus aureus [6] = assay: Antibacterial activity against methicillin-resistant Staphylococcus aureus ATCC 33591 in presence of divalent Ca2+; format: functional
Outline: (§3)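 MIC set up as in the standard TSB broth microdilution (log-phase inoculum at 10^6 CFU/mL, complete growth inhibition end point). The medium was TSB prepared in DI water with CaCl2 added to 2 mM.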

Escherichia coli [7] = assay: Antibacterial activity against Escherichia coli ATCC 25922 in presence of monovalent Na+ and K+; format: functional
Outline: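 MIC by the standard broth dilution method, in medium made by dissolving TSB powder in 1× PBS (7.5 g per 250 mL), autoclaved, to supply Na+ and K+. Inoculum of log-phase bacteria at 10^6 CFU/mL. MIC = lowest concentration completely inhibiting growth.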

[8] = Hemolytic activity against mouse RBC measured after 1 hr by microplate reader analysis; format: ADME, cell-based, Erythrocyte; conditions: mouse red blood cells (erythrocytes)
Outline: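 Mouse red blood cells collected by centrifugation (500–700g, 10 min), washed three times in PBS, and diluted 20-fold in PBS. Mixed with 2-fold serial dilutions of compound (starting at 1 mg/mL in PBS) and incubated 1 h at 37 °C. After centrifugation, supernatant absorbance read at 540 nm. % hemolysis calculated relative to PBS (0%) and 2% Triton (100%). At least three repeats in duplicate.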

Staphylococcus aureus [9] = assay: Antibacterial activity against methicillin-resistant Staphylococcus aureus ATCC 33591 in presence of monovalent Na+ and K+; format: functional; outline: as §2
Escherichia coli [10] = assay: Antibacterial activity against Escherichia coli ATCC 25922; format: functional; outline: as §1
Staphylococcus aureus [11] = assay: Antibacterial activity against methicillin-resistant Staphylococcus aureus ATCC 33591; format: functional
Outline: (§4)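 Broth microdilution in TSB. Strains were grown 16 h, subcultured 6 h to log phase, then diluted to 10^6 CFU/mL by OD600. Compound came from a 5 mg/mL DMSO stock diluted in TSB and serially diluted, top final concentration 25 μg/mL. MIC was the lowest concentration giving complete growth inhibition. Done ≥3 times in duplicate.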

[12] = system: Staphylococcus epidermidis; assay: Antibacterial activity against methicillin-resistant Staphylococcus epidermidis RP62A in presence of divalent Ca2+; format: functional; outline: as §3
Escherichia coli [13] = assay: Antibiofilm activity against Escherichia coli ATCC 25922 assessed as reduction in biofilm formation at 3 ug/ml measured after 2 days by crystal violet staining based assay; format: functional; conditions: ATCC 25922, 48 h, time 2 day
Outline: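 Mid-log E. coli (overnight culture, then 6 h subculture at 37 °C) set up with compound in TSB as in the MIC assay and incubated 2 days. Wells washed with DI water, stained with 0.1% crystal violet for 15 min, washed, dried, and dye solubilized in 30% acetic acid for 15 min. OD595 normalized to untreated control. Ciprofloxacin as comparator. Triplicate, mean ± STDEV.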

Cell membrane [14] = assay: Induction of cell membrane disruption in Escherichia coli ATCC 25922 assessed as propidium iodide-positive cells at 2 times MIC after 2 hrs by fluorescence microscopic analysis; format: subcellular
Outline: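 Bacteria from a 10^6 CFU/mL suspension diluted 100-fold and treated with compound at 2 × MIC for 2 h. Cells pelleted (4000g, 15 min, 4 °C), washed three times in PBS, and stained 15 min with PI (5 μg/mL) and DAPI (10 μg/mL). Imaged by oil-immersion fluorescence microscopy; untreated controls included. Three repeats in duplicate.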

Klebsiella pneumoniae [15] = assay: Antibacterial activity against Klebsiella pneumoniae ATCC 13383 in presence of divalent Ca2+; format: functional
Outline: (§5)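 MIC by the standard TSB broth dilution method, in TSB made with DI water and supplemented with CaCl2 to 2 mM. Inoculum of log-phase bacteria at 10^6 CFU/mL. MIC = lowest concentration completely inhibiting growth.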

Cell membrane [16] = assay: Induction of inner membrane permeabilization in methicillin-resistant Staphylococcus aureus ATCC 33591 at 2 times MIC measured for 12 mins by propidium iodide staining based fluorescence microscopic analysis; format: functional, subcellular
Outline: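 Mid-log cells were washed in 5 mM HEPES/5 mM glucose and set at 10^6 CFU/mL, then mixed with PI (10 μM stock). Baseline fluorescence (ex 535/em 617 nm) was read about 8 min at 2-min intervals. Compound was then added and reading continued for 12 min. Water-only negative control; three repeats.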

Escherichia coli [17] = assay: Antibacterial activity against Escherichia coli ATCC 25922 in presence of divalent Ca2+; format: functional; outline: as §5
[18] = Selectivity ratio of IC50 for cytotoxicity against human HeLa cells to MIC for methicillin-resistant Staphylococcus aureus; format: toxicity, cell-based
Outline: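 HeLa cells were seeded at 5×10^3/well and allowed to attach for 24 h (37 °C, 5% CO2). They were then exposed 24 h to a range of compound concentrations in growth medium. Viability was read by CCK-8 (1 h, absorbance 490 nm). Triplicate wells, three repeats. IC50 was divided by the MRSA MIC.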

[19] = system: Staphylococcus epidermidis; assay: Antibacterial activity against methicillin-resistant Staphylococcus epidermidis RP62A; format: functional; outline: as §4

CCCCCCCCCC(=O)N[C@@H](CCCCN)CN1CC(=O)N(c2ccc(N3CN(C[C@H](CCCCN)NC(=O)CCCCCCCCC)CC3=O)cc2)C1
selectivity ratio [1]: > 125 | MIC (Klebsiella pneumoniae [2]): 5 µg/mL (≈ 6.38 µM) | Activity (Cell membrane [3]): Active | MIC [4]: 7 µg/mL | Activity (Staphylococcus aureus [5]): Active | MIC (Staphylococcus aureus [6]): 2 µg/mL | MIC (Escherichia coli [7]): 5 µg/mL | HC50 at 1 h [8]: > 250 µg/mL | MIC (Staphylococcus aureus [9]): 4 µg/mL | MIC (Escherichia coli [10]): 5 µg/mL (≈ 6.38 µM) | MIC (Staphylococcus aureus [11]): 2 µg/mL (≈ 2.55 µM) | MIC [12]: 2 µg/mL | inhibition at 3 µg/mL (Escherichia coli [13]): > 50% | Activity (Cell membrane [14]): Active | MIC (Klebsiella pneumoniae [15]): 5 µg/mL | Activity (Cell membrane [16]): Active | MIC (Escherichia coli [17]): 7 µg/mL | selectivity ratio [18]: > 38 | MIC [19]: 5 µg/mL (≈ 6.38 µM)
